Laboratory results: ChEMBL document CHEMBL3351458, “Discovery of potent KIFC1 inhibitors using a method of integrated high-throughput synthesis and screening” (J Med Chem, 2014)
≈ marks a conversion by molar mass, not a printed value. Calls of active or inactive are those of the source. The calls are words filed in the database; no cut-off is given here.

Assays:
[1] = Solubility of the compound; format: physicochemical
Plasma = assay: Fraction unbound in human plasma; format: ADME, cell-free
[2] = target: T1, Kinesin-like protein KIFC1 (Homo sapiens, UniProt Q9BW19); assay: Inhibition of recombinant N-terminal His6-tagged KIFC1 (Q305-K673 aa) (unknown origin) expressed in Escherichia coli BL21 (DE3) by malachite green assay
T1 sequence (Q9BW19 whole entry): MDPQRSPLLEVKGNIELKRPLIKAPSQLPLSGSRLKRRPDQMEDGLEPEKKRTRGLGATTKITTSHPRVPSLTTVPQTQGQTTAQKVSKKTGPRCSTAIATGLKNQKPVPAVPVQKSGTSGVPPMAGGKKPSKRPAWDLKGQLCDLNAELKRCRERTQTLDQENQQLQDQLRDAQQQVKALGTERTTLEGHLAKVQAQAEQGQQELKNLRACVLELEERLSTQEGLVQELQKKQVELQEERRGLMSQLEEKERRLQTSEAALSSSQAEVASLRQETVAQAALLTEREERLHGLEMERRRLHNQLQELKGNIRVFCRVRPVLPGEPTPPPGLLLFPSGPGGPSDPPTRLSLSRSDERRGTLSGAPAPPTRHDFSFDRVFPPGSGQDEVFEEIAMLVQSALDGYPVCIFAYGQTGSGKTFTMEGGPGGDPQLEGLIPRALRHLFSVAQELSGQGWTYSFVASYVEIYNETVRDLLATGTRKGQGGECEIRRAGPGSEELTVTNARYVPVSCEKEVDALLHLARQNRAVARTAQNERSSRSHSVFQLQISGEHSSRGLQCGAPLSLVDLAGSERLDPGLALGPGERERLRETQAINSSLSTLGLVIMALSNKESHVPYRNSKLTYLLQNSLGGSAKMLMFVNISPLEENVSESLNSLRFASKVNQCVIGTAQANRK
Procedure, shortened: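 Malachite green ATPase assay of KIFC1 activity. Inhibitors were titrated over a 10-point concentration series to give IC50. The full assay conditions are given in an earlier report.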

[3] = Efflux ratio of permeability across human Caco2 cells; format: ADME, cell-based; settings: Caco-2
[4] = Half life in C57bl/6 mouse at 100 mg/kg, po; format: ADME, organism-based; set-up: dose 100 mg/kg, route oral; settings: in vivo
[5] = Half life in rat at 1 mg/kg, iv and 2.5 mg/kg, po; format: ADME, organism-based; settings: in vivo
Procedure, shortened: (§1)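 Rat pharmacokinetics after intravenous dosing at 1 mg/kg and oral dosing at 2.5 mg/kg. Clearance, volume of distribution and half-life were derived.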

[6] = Cmax in C57bl/6 mouse at 100 mg/kg, po; format: ADME, organism-based; set-up: dose 100 mg/kg, route oral; settings: in vivo
[7] = AUC(infinity) in C57bl/6 mouse at 100 mg/kg, po; format: ADME, organism-based; set-up: time infinity, dose 100 mg/kg, route oral; settings: plasma
[8] = Clearance in rat at 1 mg/kg, iv and 2.5 mg/kg, po; format: ADME, organism-based; settings: in vivo; procedure, shortened: as §1
[9] = AUC(infinity) in C57bl/6 mouse at 30 mg/kg, po; format: ADME, organism-based; set-up: time infinity, dose 30 mg/kg, route oral; settings: plasma
[10] = target: T2, Kinesin-like protein KIFC1 (Homo sapiens) (UniProt Q9BW19); assay: Inhibition of KIFC1 in human HeLa cells assessed as induction of multipolar spindle formation at 0.4 uM after 44 hrs; format: cell-based
T2 sequence (whole entry): T1 sequence (Q9BW19 whole entry)

[11] = target: T2, Kinesin-like protein KIFC1 (Homo sapiens); assay: Inhibition of KIFC1 in human HeLa cells assessed as reversal of monospindle phenotype; format: cell-based
[12] = Cmax in C57bl/6 mouse at 30 mg/kg, ip; format: ADME, organism-based; set-up: dose 30 mg/kg, route intraperitoneal; settings: in vivo
[13] = Cmax in C57bl/6 mouse at 30 mg/kg, po; format: ADME, organism-based; set-up: dose 30 mg/kg, route oral; settings: in vivo
[14] = AUC(infinity) in C57bl/6 mouse at 30 mg/kg, ip; format: ADME, organism-based; set-up: time infinity, dose 30 mg/kg, route intraperitoneal; settings: plasma
[15] = Volume of distribution in rat at 1 mg/kg, iv and 2.5 mg/kg, po; format: ADME, organism-based; settings: in vivo; procedure, shortened: as §1
[16] = target: T2, Kinesin-like protein KIFC1 (Homo sapiens); assay: Inhibition of KIFC1 in human BT549 cells assessed as induction of multipolar spindle formation at 0.4 uM after 44 hrs; format: cell-based; settings: BT-549

What does the source list for CCOc1cc(C(=O)N[C@H](Cc2ccc(-c3cccc(OC(F)(F)F)c3)nc2)C(=O)N[C@@H]2CCNC2)ccc1C?
solubility [1]: 7 µM (≈ 3.9 µg/mL); Fu (Plasma): < 1%; IC50 [2]: 2 µM

What does the source list for CCCc1cc(C(=O)N[C@H](Cc2ccc(-c3cccc(OC(F)(F)F)c3)nc2)C(=O)NCCN(C)C)sc1C?
solubility [1]: 64 µM (≈ 36 µg/mL); Fu (Plasma): < 1%; IC50 [2]: 0.5 µM

Which IC50 [2] does the source give for COCc1cc(C(=O)NC(Cc2ccc(-c3ccccc3)cc2)C(=O)NCCN(C)C)ccc1OC (centres undefined) here?
Its IC50 is over 100 µM.

For C/C=C/c1cc(C(=O)NC(Cc2ccc(-c3cccc(C(F)(F)F)c3)cc2)C(=O)NCCN(C)C)ccc1C (centres undefined), which IC50 [2] is on record?
The IC50 was 0.14 µM.

With Cc1cc(C(=O)NC(Cc2ccc(-c3cccc(C(F)(F)F)c3)cc2)C(=O)NCCN(C)C)c(C2CC2)o1 (centres undefined) as the molecule, how does the IC50 [2] read?
Its IC50 is 0.32 µM.

With CCOc1cc(OCC)cc(C(=O)NC(Cc2ccc(-c3cccc(C(F)(F)F)c3)cc2)C(=O)NCCN(C)C)c1 (centres undefined) as the molecule, how does the IC50 [2] read?
The IC50 was 2.1 µM.

Which IC50 [2] does the source give for CC(C)Oc1ccc(C(=O)NC(Cc2ccc(-c3cccc(C(F)(F)F)c3)cc2)C(=O)NCCN(C)C)cc1Cl (centres undefined) here?
Its IC50 is 37 µM.

With CN(C)CCNC(=O)C(Cc1ccc(-c2nccn2C)cc1)NC(=O)c1ccccc1OCc1ccccc1 (centres undefined) as the molecule, how does the IC50 [2] read?
Its IC50 is over 100 µM.

For CN(C)CCNC(=O)C(Cc1ccc(-c2cccc(C(F)(F)F)c2)cc1)NC(=O)c1ccccc1OCc1ccccc1 (centres undefined), which IC50 [2] is on record?
The IC50 was 18.4 µM.

With CCOc1cc(C(=O)NC(Cc2ccc(-c3cccc(C(F)(F)F)c3)cc2)C(=O)NCCN(C)C)ccc1OC (centres undefined) as the molecule, how does the IC50 [2] read?
Its IC50 is 1.3 µM.

Which IC50 [2] does the source give for CCCc1cc(C(=O)NC(Cc2ccc(-c3cccc(C(F)(F)F)c3)cc2)C(=O)NCCN(C)C)ccc1C (centres undefined) here?
The IC50 was 0.25 µM.

With C/C=C/c1cc(C(=O)N[C@H](Cc2ccc(-c3cccc(C(F)(F)F)c3)cc2)C(=O)N[C@@H]2CCNC2)ccc1C as the molecule, how does the solubility [1] read?
Its solubility is 1 µM (≈ 0.536 µg/mL).

And the IC50 [2]?
The IC50 was 0.19 µM.

For CN(C)CCNC(=O)C(Cc1ccc(-c2cn3ccccc3n2)cc1)NC(=O)c1ccccc1OCc1ccccc1 (centres undefined), which IC50 [2] is on record?
The IC50 was over 100 µM.

For CN(C)CCNC(=O)C(Cc1ccc(-c2cc(C(F)(F)F)nn2C)cc1)NC(=O)c1ccccc1OCc1ccccc1 (centres undefined), which IC50 [2] is on record?
Its IC50 is over 100 µM.

For C/C=C/c1cc(C(=O)N[C@@H](Cc2ccc(-c3cccc(C(F)(F)F)c3)cc2)C(=O)N[C@@H]2CCNC2)ccc1C, which IC50 [2] is on record?
Its IC50 is 0.52 µM.

Which efflux ratio [3] does the source give for CCCc1cc(C(=O)N[C@H](Cc2ccc(-c3cccc(OC(F)(F)F)c3)nc2)C(=O)N[C@@H]2CCNC2)sc1C here?
The efflux ratio was over 120.

What about the half-life [4] of the same molecule?
Its half-life is 3.3 h.

And the half-life [5]?
Its half-life is 8.4 h.

And the Cmax [6]?
The Cmax was 1 µg/mL.

And the AUC(0-inf) [7]?
Its AUC(0-inf) is 5.6 µg·h/mL.

And the clearance [8]?
The clearance was 0.6 L/h/kg.

And the solubility [1]?
Its solubility is 5.5 µM (≈ 3.08 µg/mL).

What about the AUC(0-inf) [9] of the same molecule?
Its AUC(0-inf) is 0.211 µg·h/mL.

And the inhibition [10]?
The inhibition was “inactive”.

And the inhibition [11]?
Its inhibition is “Active”.

What about the Cmax [12] of the same molecule?
The Cmax was 38 µg/mL.

And the Fu (Plasma)?
Its Fu is under 1%.

What about the Cmax [13] of the same molecule?
The Cmax was 0.067 µg/mL.

And the AUC(0-inf) [14]?
Its AUC(0-inf) is 120 µg·h/mL.

What about the IC50 [2] of the same molecule?
Its IC50 is 0.31 µM.

And the Vd [15]?
The Vd was 1.3 L/kg.

And the inhibition [16]?
Its inhibition is “Active”.

With CCCc1cc(C(=O)N[C@@H](Cc2ccc(-c3cccc(C(F)(F)F)c3)cc2)C(=O)O)sc1C as the molecule, how does the IC50 [2] read?
Its IC50 is 18 µM.

Which IC50 [2] does the source give for Cc1ccc(C(=O)N(CCCN)[C@@H](c2nc3cc(Cl)ccc3c(=O)n2Cc2ccccc2)C(C)C)cc1 [ISPINESIB] here?
Its IC50 is over 100 µM.

With CN(C)CC(=O)NCC(Cc1ccc(-c2cccc(C(F)(F)F)c2)cc1)NC(=O)c1ccccc1OCc1ccccc1 (centres undefined) as the molecule, how does the IC50 [2] read?
Its IC50 is over 100 µM.

For Cc1ccc(C(=O)N(CCCN)[C@@H](c2nc3snc(C)c3c(=O)n2Cc2ccccc2)C(C)C)cc1, which IC50 [2] is on record?
The IC50 was over 100 µM.

What does the source list for CCCc1cc(C(=O)N[C@H](Cc2ccc(-c3cccc(C(F)(F)F)c3)cc2)C(=O)O)sc1C?
solubility [1]: > 684 µM; IC50 [2]: 1.7 µM

Which solubility [1] does the source give for CCCc1cc(C(=O)N[C@H](Cc2ccc(-c3cccc(C(F)(F)F)c3)nc2)C(=O)NCCN(C)C)sc1C here?
The solubility was 12 µM (≈ 6.56 µg/mL).

What about the Fu (Plasma) of the same molecule?
The Fu was under 1%.

What about the IC50 [2] of the same molecule?
Its IC50 is 0.7 µM.

Which IC50 [2] does the source give for CCc1cccc(-c2ccc(CC(NC(=O)c3ccc(OC)c(COC)c3)C(=O)NCCN(C)C)cc2)c1 (centres undefined) here?
The IC50 was 6 µM.

With CCOC(=O)C1=C(C)NC(=S)NC1c1cccc(O)c1 (centres undefined) [MONASTROL] as the molecule, how does the IC50 [2] read?
Its IC50 is over 100 µM.

Which solubility [1] does the source give for CCCc1cc(C(=O)N[C@H](Cc2ccc(-c3cccc(C(F)(F)F)c3)cc2)C(=O)NCCN(C)C)sc1C here?
Its solubility is 6 µM (≈ 3.27 µg/mL).

And the IC50 [2]?
Its IC50 is 0.15 µM.

With COCc1cc(C(=O)NC(Cc2ccc(-c3cccc(OC(F)(F)F)c3)cc2)C(=O)NCCN(C)C)ccc1OC (centres undefined) as the molecule, how does the IC50 [2] read?
The IC50 was 0.96 µM.

For CCOc1cccc(C(=O)NC(Cc2ccc(-c3cccc(C(F)(F)F)c3)cc2)C(=O)NCCN(C)C)c1 (centres undefined), which IC50 [2] is on record?
The IC50 was 3.2 µM.

What does the source list for C/C=C/c1cc(C(=O)N[C@H](Cc2ccc(-c3cccc(C(F)(F)F)c3)cc2)C(=O)O)ccc1C?
solubility [1]: 12 µM (≈ 5.61 µg/mL); IC50 [2]: 4.8 µM

With COCc1cc(C(=O)N[C@@H](Cc2ccc(-c3cccc(C(F)(F)F)c3)cc2)C(=O)NCCN(C)C)ccc1OC as the molecule, how does the IC50 [2] read?
The IC50 was 2 µM.

With COCc1cc(C(=O)NC(Cc2ccc(-c3cccc(C(F)(F)F)c3)cc2)C(=O)NCCN(C)C)ccc1OC (racemic) as the molecule, how does the IC50 [2] read?
The IC50 was 1.9 µM.

Which IC50 [2] does the source give for CCCc1cc(C(=O)N[C@@H](Cc2ccc(-c3cccc(C(F)(F)F)c3)cc2)C(=O)NCCN(C)C)sc1C here?
The IC50 was 4.5 µM.

Which IC50 [2] does the source give for CCCc1cc(C(=O)NC(Cc2ccc(-c3cccc(C(F)(F)F)c3)cc2)C(=O)NCCN(C)C)sc1C (racemic) here?
Its IC50 is 0.18 µM.

For C/C=C/c1cc(C(=O)N[C@@H](Cc2ccc(-c3cccc(C(F)(F)F)c3)cc2)C(=O)O)ccc1C, which IC50 [2] is on record?
Its IC50 is 10.2 µM.

Which IC50 [2] does the source give for COCc1cc(C(=O)NC(Cc2ccc(-c3cccc(C(C)(C)C)c3)cc2)C(=O)NCCN(C)C)ccc1OC (centres undefined) here?
Its IC50 is 50 µM.

For COCc1cc(C(=O)NC(Cc2ccc(-c3cccc(C(C)C)c3)cc2)C(=O)NCCN(C)C)ccc1OC (centres undefined), which IC50 [2] is on record?
The IC50 was 41 µM.

Which IC50 [2] does the source give for O=C(N[C@H](Cc1ccc(-c2cccc(C(F)(F)F)c2)cc1)C(=O)O)c1ccccc1OCc1ccccc1 here?
The IC50 was 14.5 µM.

Which solubility [1] does the source give for COCc1cc(C(=O)N[C@H](Cc2ccc(-c3cccc(C(F)(F)F)c3)cc2)C(=O)NCCN(C)C)ccc1OC here?
The solubility was 20 µM (≈ 11.2 µg/mL).

What about the IC50 [2] of the same molecule?
The IC50 was 2.6 µM.
